Screening results as filed in PubChem.
An excerpt weighted towards active compounds, which were near 1.1% of everything screened.
G6PDH CS – counter-screen for G6PDH assay hits: L. mesenteroides G6PDH inhibition. 0.12% of 200,000 active. inhibition, % at 5 µM. Purified L. mesenteroides G6PDH, diaphorase/resazurin coupled fluorescence, 45 min; in the data active = inhibition above about 50%
PMI act hi M6P – PMI (human) activation, high substrate; P34949; coupled PMI enzyme assay, resazurin fluorescence, 20 min; active compounds read high; 1 = untreated enzyme, 0 = substrate-free blank; activation factor at 20 µM; 0.34% of 190,000 active;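 active = activation factor of 2 or more at 20 µM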
Target sequence (P34949 whole entry, looked up): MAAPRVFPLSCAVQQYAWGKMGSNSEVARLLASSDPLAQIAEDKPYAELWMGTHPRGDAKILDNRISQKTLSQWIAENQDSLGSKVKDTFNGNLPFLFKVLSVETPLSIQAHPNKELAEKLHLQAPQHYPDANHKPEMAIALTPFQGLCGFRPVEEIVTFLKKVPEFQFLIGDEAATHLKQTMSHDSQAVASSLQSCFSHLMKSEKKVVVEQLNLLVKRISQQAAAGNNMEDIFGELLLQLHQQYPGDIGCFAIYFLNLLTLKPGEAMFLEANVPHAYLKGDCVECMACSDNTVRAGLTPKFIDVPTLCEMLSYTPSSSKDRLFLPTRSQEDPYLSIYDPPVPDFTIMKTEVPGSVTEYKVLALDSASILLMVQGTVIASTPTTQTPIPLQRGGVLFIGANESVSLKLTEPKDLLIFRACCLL
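assay system = human phosphomannose isomerase with PGI, G6PDH, diaphorase coupling enzymes | quantity = 15 ng/mL PMI | incubation = enzyme reaction with compound 20 min at room temperature | medium = HEPES pH 7.4 buffer with MgCl2 and Tween-20 | compound dosing = one concentration, 20 µM, in 1% DMSO | measured by = Diaphorase-driven resazurin-to-resorufin fluorescence, excitation 544, emission 590 nm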
PMI activator – activators of human phosphomannose isomerase. 0.005% of 190,000 active. P34949. activation factor at 20 µM. purified human PMI, coupled resazurin fluorescence, 20 min; active compounds read high; 1 = vehicle control, 0 substrate-free wells;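 active = activation factor of 2 or more at 20 µM, relative to plate controls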
Diaph inh CS – diaphorase inhibition or chemical oxidation counter-screen; diaphorase resazurin-to-resorufin fluorescence, NADH, 16 min; bacterial (C. kluyveri) enzyme, not human; inhibition, % at 20 µM; 0.69% of 190,000 active;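 active = primary screen inhibition at 20 µM above a set limit, cut at about 50% in these data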
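System: Bacterial diaphorase enzyme (C. kluyveri) | Incubation: 16-min room-temperature incubation before reading | Benchmarks: No-NADH positive control and DMSO neutral control | Measured by: Resorufin fluorescence 544/590 nm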
Diaph act CS – activates diaphorase or chemically reduces, flagging diaphorase assay artifacts; Diaphorase/resazurin coupled assay, resorufin fluorescence, 16 min; active compounds read high; 1 = vehicle wells, 0 = NADH-free wells; 0.005% of 190,000 active; activation factor at 20 µM;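 active = diaphorase activity raised at least twofold by the compound at 20 µM; inactive = activation factor below 2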
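Assay system: bacterial diaphorase enzyme (C. kluyveri) / Input: enzyme 0.07 U/mL final / Medium: 50 mM HEPES pH 7.4 with 4.542 mM MgCl2, 0.005% Tween 20 / Doses: single compound dose of 20 µM, 1% DMSO final / Incubation: 16 min enzyme reaction, ambient temperature / Signal: fluorescence, excitation 544 nm and emission 590 nm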
Large screens that a line does not name were inactive.

Cc1ccc(/C=N/n2c(C)nc3ccccc3c2=O)s1	none
O=C1C(=Cc2ccc(Br)o2)C(=O)c2ccccc21	Diaph inh CS 64
NC(=O)COc1ncn(-c2ccccc2)n1	none
O=C(COC(=O)/C=C/c1ccccc1Cl)NC1CCCCCC1	none
COn1c2c(c3c4nonc4ccc31)CCCC2	none
CC(=O)c1ccc(NC(=O)c2cnsn2)cc1	none
Cc1ccccc1NC(=S)Nc1cccc2cnccc12	Diaph inh CS 52
Cc1oc(C(C)(C)C)c(CN2CCOCC2)c1C(=O)O	none
COc1ccccc1CNS(=O)(=O)N(C)C	none
C=CCn1c(O)c(N=Nc2ccccc2C)c2ccccc21	PMI act hi M6P 2.2
O=C(Nc1ccccc1)Nc1cccc2cccnc12	none
Nc1c(C(=O)NCC2CCCO2)sc2nc3c(c(-c4ccco4)c12)CC/C3=C\c1ccco1 (stereo unspecified)	Diaph inh CS 89
NNc1nc(-c2ccccc2)cs1	PMI act hi M6P 2
O=[N+]([O-])c1cc(O)c2ncccc2c1	Diaph inh CS 52
CCOC(=O)c1cc2c(nc1C)-c1cc(Cl)cc(Cl)c1OC2O (stereo unspecified)	none
CC(C)[C@H](NC(=O)NCCc1ccc(Cl)cc1)C(=O)O	none
Cc1occc1-c1nnc(SCC(=O)Nc2ccccn2)o1	none
O=C1C(Nc2ccccc2)=C(N2CCCCC2)C(=O)c2ccccc21	G6PDH CS 57
O=C(c1ccccc1)c1c[nH]c(C(=O)NNc2ccccc2)c1	PMI act hi M6P 2.3
N#CCCN/N=C(\Cc1nc2ccccc2[nH]1)c1ccccc1	none
CC1=C(C)C(=O)C(CCCCC#CCCCC#CCO)=C(C)C1=O	G6PDH CS 57
CCOC(=O)C1=C(C)N(C)C(=O)NC1c1c(C)nn(-c2ccc(C)cc2)c1Cl (stereo unspecified)	none
Oc1ccc(CN2CCN(c3ccccc3)CC2)c2cccnc12	Diaph inh CS 66
O=C(O)CC(c1ccccc1)n1cccc1 (stereo unspecified)	PMI act hi M6P 2
Fc1cccc(Nc2nc(Cl)nc(Cl)n2)c1	PMI act hi M6P 2.2
O=c1[nH]c(SCc2ccccc2)nc2[nH]ncc12	none
CC1CN(C(=O)/C(C#N)=C2\N=C(NC(=O)c3ccccc3Cl)c3ccccc32)CC(C)O1 (stereo unspecified)	none
CCOc1cc2c(C#N)c(N3CCOCC3)nc(N)c2c(N)n1	Diaph inh CS 64
OCC(CO)(CO)N=Cc1c(O)ccc2ccccc12	Diaph inh CS 57
CCC(C)c1ccc(OCCCCN2CCOCC2)cc1 (stereo unspecified)	none
O=C(NCC1CCCO1)c1cncc(Br)c1 (stereo unspecified)	none
CCC1Cc2c(nc(N)c3c(N)nc(N4CCOCC4)c(C#N)c23)O1 (stereo unspecified)	none
C=CCNC(=S)Nc1sc2c(c1C(=O)OCC)CC(C)(CC)OC2 (stereo unspecified)	none
COc1ccccc1CCNC(=O)c1cnn2c(C(F)F)cc(C)nc12	none
Cc1ccc2[nH]c(=O)c(C(c3nnnn3CC3CCCO3)N3CCOCC3)cc2c1 (stereo unspecified)	none
CC1=NN(c2ccc(Cl)cc2)C(=O)C1	none
CC/C(=N/Nc1ccccc1C)c1cnnc(SC)n1	PMI act hi M6P 2.3
O=C(c1ccc(Cl)c(S(=O)(=O)N2CCOCC2)c1)N1CCN(Cc2ccccc2)CC1	none
CC1CC(C)(C)N(C(=O)CN2C(=O)c3ccccc3C2=O)c2ccccc21 (stereo unspecified)	none
Cc1nccn1CCCNCc1c(C(=O)N2CCCCCCC2)nc2ccc(Cl)cn12	none
O=C(NCc1ccco1)c1sc(=S)n2c1[nH]c(=O)c1ccccc12	Diaph inh CS 67
c1ccc(N/N=C(\Cc2nc3ccccc3[nH]2)c2ccccc2)cc1	PMI act hi M6P 2.9
O=C(N/N=C/c1ccc(-c2ccccc2[N+](=O)[O-])o1)c1cccnc1	Diaph inh CS 59
Oc1ccc(CN2CCCCC2)c2cccnc12	G6PDH CS 50, Diaph inh CS 58
Cc1nnc(C)n1/N=C/c1cc(Br)cc(Br)c1O	none
CCOc1ccc(NC(=O)C(c2ccccn2)N(C(=O)CCl)c2ccc(OC)cc2)cc1 (stereo unspecified)	Diaph inh CS 56
O=C(CS(=O)(=O)c1cn(Cc2ccc(F)cc2)c2ccccc12)N1CCOCC1	Diaph inh CS 69
COc1cccc(CN2CCNC(=O)C2CC(=O)NCCOc2cccnc2)c1 (stereo unspecified)	none
ClCC1NCC(c2ccccc2Cl)c2c1[nH]c1ccccc21 (stereo unspecified)	none
COc1ccc(N2CSC3=C(C#N)C(c4cccc(OC)c4OC)CC(=O)N3C2)cc1 (stereo unspecified)	none
O=c1[nH]cnc2scc(-c3ccccc3)c12	none
Cc1ccccc1N1Cc2ccccc2C1	PMI act hi M6P 2.2
COC1(NS(=O)(=O)c2ccc(Br)cc2)C(C)=CC(=O)C=C1C	Diaph inh CS 52
NC(=O)c1sc2nc3c(c(-c4ccco4)c2c1N)CCC3	Diaph inh CS 81
CN(C)c1ncc(/C=C2/C(=O)NC(=S)N(C3CCCCC3)C2=O)cn1	PMI act hi M6P 2
CCOCCCNC(=S)NCCCNc1nc2c(C)cc(C)cc2cc1C#N	PMI act hi M6P 2.1
O=C(NC1CCCC1)c1sc(=S)n2c1[nH]c(=O)c1ccccc12	Diaph inh CS 61
CCOC(=O)C(=NCCCN1CCOCC1)NNc1cccc(C(F)(F)F)c1	PMI act hi M6P 2.1
O=[N+]([O-])c1ccc(Cl)c2c1C1C=CCC1C(c1ccccn1)N2 (stereo unspecified)	none
Oc1ccc(CNc2ccccc2F)c2cccnc12	Diaph inh CS 89
CCCSc1cc(NCCOC(=O)CCC)c([N+](=O)[O-])c2nonc12	Diaph inh CS 51
O=C1C(Nc2cccc(O)c2)=C(N2CCCCC2)C(=O)c2ccccc21	G6PDH CS 59
Oc1ccc(-c2cn3c(n2)SCC3)cc1O	Diaph inh CS 52
Cc1cccc(Nc2nc(NCCCN3CCOCC3)nc(N)c2[N+](=O)[O-])c1	none
Cc1ccc2nc(N3CCN(c4ccccc4F)CC3)c(C=O)c(=O)n2c1	Diaph inh CS 53
CCCN(CC1CC1)c1nc(N)c2c(N)nc(OC)cc2c1C#N	Diaph inh CS 52
